Measurements published in ChEMBL document CHEMBL1156932, “Structure based drug design: development of potent and selective factor IXa (FIXa) inhibitors” (J Med Chem, 2010).

Columns and labels:
[1] = molecular target: Coagulation factor X (Homo sapiens, UniProt P00742); assay: Inhibition of factor 10a by amidolytic assay
How it was run: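 […] taken as the mean of at least three experiments. Variation between runs stated as under 10%.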

[2] = molecular target: Coagulation factor IX (Homo sapiens, UniProt P00740); assay: Inhibition of human recombinant factor 9a by amidolytic assay
[3] = molecular target: Urokinase-type plasminogen activator (Homo sapiens, UniProt P00749)
[4] = Selectivity ratio of Ki for factor 10a to Ki for human recombinant factor 9a
[5] = Selectivity ratio of Ki for uPA to Ki for human recombinant factor 9a

Coagulation factor IX, sequence (P00740 47-191 limits assumed): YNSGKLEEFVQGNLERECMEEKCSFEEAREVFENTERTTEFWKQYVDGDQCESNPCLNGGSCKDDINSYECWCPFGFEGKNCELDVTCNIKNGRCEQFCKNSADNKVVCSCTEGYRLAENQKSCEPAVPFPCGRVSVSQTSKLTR
Coagulation factor IX, sequence (P00740 227-461 limits assumed): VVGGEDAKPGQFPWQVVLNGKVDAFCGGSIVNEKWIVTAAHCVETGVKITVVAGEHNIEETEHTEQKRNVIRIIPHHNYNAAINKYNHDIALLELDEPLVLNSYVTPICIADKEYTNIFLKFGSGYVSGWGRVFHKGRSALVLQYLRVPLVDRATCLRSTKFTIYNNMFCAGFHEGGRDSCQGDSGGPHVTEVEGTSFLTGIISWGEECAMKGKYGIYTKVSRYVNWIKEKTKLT
Coagulation factor X, sequence (P00742 41-179 limits assumed): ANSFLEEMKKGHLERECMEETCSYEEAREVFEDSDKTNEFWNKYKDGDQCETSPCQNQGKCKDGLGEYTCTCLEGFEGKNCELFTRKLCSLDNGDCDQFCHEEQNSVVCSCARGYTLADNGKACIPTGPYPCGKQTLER
Coagulation factor X, sequence (P00742 235-488 limits assumed): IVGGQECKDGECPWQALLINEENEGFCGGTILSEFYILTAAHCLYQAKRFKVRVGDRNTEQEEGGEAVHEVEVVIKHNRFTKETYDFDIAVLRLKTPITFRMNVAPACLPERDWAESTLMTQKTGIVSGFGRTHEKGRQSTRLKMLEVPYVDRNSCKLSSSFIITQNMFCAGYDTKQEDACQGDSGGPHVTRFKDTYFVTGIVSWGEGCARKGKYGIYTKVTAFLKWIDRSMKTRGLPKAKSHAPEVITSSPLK

SMILES | Ki [1] [nM] | Ki [2] [nM] | Ki [3] [nM] | Ratio Ki [4] | Ratio Ki [5]
N=C(N)c1cc2c(OC(CNC(=O)Nc3ccccc3)c3ccccc3)cccc2s1 (stereo not drawn) | 960 | 29 | 250 |  | 
COc1ccccc1NC(=O)C(Oc1cccc2sc(C(=N)N)cc12)c1ccccc1 (stereo not drawn) | 70 | 140 | 120 |  | 
CCNC(=O)OCC(Oc1cccc2sc(C(=N)N)cc12)c1ccccc1 (stereo not drawn) | 360 | 28 | 150 |  | 
N=C(N)c1cc2c(OC(C(=O)NCc3ccccc3)c3ccccc3)cccc2s1 (stereo not drawn) | 950 | 390 | 510 |  | 
COC(=O)CCNC(=O)C(Oc1cccc2sc(C(=N)N)cc12)c1ccccc1 (stereo not drawn) |  | 8400 |  |  | 
N=C(N)c1cc2c(OC(CN)c3ccccc3)cccc2s1 (stereo not drawn) | 4450 | 160 | 270 |  | 
N=C(N)c1cc2c(OC(CO)c3ccccc3)cccc2s1 (stereo not drawn) | 1740 | 270 |  |  | 
CNCc1cc(NC(=O)OCC(Oc2cccc3sc(C(=N)N)cc23)c2ccccc2)n(C)n1 (stereo not drawn) | 1270 | 5 | 251 | 254 | 50
N=C(N)c1cc2c(OC(COC(=O)Nc3ccc(F)cc3F)c3ccccc3)cccc2s1 (stereo not drawn) | 1480 | 7 | 575 | 212 | 82
N=C(N)c1cc2c(OC(C(=O)Nc3ccccc3)c3ccccc3)cccc2s1 (stereo not drawn) | 150 | 170 | 140 |  | 
CN(C)C(=O)c1ccc(NC(=O)C(Oc2cccc3sc(C(=N)N)cc23)c2ccccc2)cc1 (stereo not drawn) | 0.6 | 370 | 160 |  | 
CNCc1ccccc1NC(=O)OCC(Oc1cccc2sc(C(=N)N)cc12)c1ccccc1 (stereo not drawn) | 1150 | 3 | 308 | 383 | 103
N=C(N)c1cc2c(OC(CNC(=O)Oc3ccccc3)c3ccccc3)cccc2s1 (stereo not drawn) | 560 | 50 | 85 |  | 
N=C(N)c1cc2c(OC(COC(=O)Nc3ccccc3CN)c3ccccc3)cccc2s1 (stereo not drawn) | 825 | 4 | 297 | 206 | 74
N=C(N)c1cc2c(OC(CNCc3ccccc3)c3ccccc3)cccc2s1 (stereo not drawn) | 250 | 100 | 310 |  | 
N=C(N)c1cc2c(OC(COC(=O)Nc3ccccc3)c3ccccc3)cccc2s1 (stereo not drawn) | 1810 | 10 | 440 | 181 | 44
N=C(N)c1cc2c(OC(COC(=O)Nc3ccccc3)c3ccccc3)cc(F)cc2s1 (stereo not drawn) | 1590 | 15.5 | 2110 | 102 | 137
COc1ccc(NC(=O)OCC(Oc2cccc3sc(C(=N)N)cc23)c2ccccc2)cc1 (stereo not drawn) | 800 | 5 | 226 | 160 | 45
CCOC(=O)c1nccn1-c1ccc(NC(=O)C(Oc2cccc3sc(C(=N)N)cc23)c2ccccc2)cc1 (stereo not drawn) | 2.6 | 420 | 190 |  | 
COCc1cc(NC(=O)OCC(Oc2cccc3sc(C(=N)N)cc23)c2ccccc2)n(C)n1 (stereo not drawn) | 1560 | 9 | 109 | 173 | 12
N=C(N)c1cc2c(OC(C(=O)Nc3ccc(C(=O)N4CCCC4)cc3)c3ccccc3)cccc2s1 (stereo not drawn) | 0.5 | 290 | 130 |  | 
Cc1noc(C)c1NC(=O)OCC(Oc1cccc2sc(C(=N)N)cc12)c1ccccc1 (stereo not drawn) | 2250 | 12 | 142 | 210 | 12
N=C(N)c1cc2c(OC(COC(=O)NCc3ccccc3)c3ccccc3)cccc2s1 (stereo not drawn) | 830 | 61 | 510 |  | 
Cc1ccccc1NC(=O)OCC(Oc1cccc2sc(C(=N)N)cc12)c1ccccc1 (stereo not drawn) | 1180 | 8 | 308 | 148 | 36
CN(C)Cc1ccccc1NC(=O)OCC(Oc1cccc2sc(C(=N)N)cc12)c1ccccc1 (stereo not drawn) | 828 | 8 | 609 | 104 | 76
COc1ccc(NC(=O)C(Oc2cccc3sc(C(=N)N)cc23)c2ccccc2)cc1 (stereo not drawn) | 52 | 140 | 140 |  | 

Continued by falling Ki [2], values first:

Ki [1] [nM] | Ki [2] [nM] | Ki [3] [nM] | Ratio Ki [4] | Ratio Ki [5] | SMILES
> 100000 | 5150 | 2270 |  |  | COC(=O)C(C)Oc1cccc2sc(C(=N)N)cc12 (stereo not drawn)
3400 | 1000 | 2130 |  |  | CN(C)CCNC(=O)C(Oc1cccc2sc(C(=N)N)cc12)c1ccccc1 (stereo not drawn)
13800 | 500 | 500 |  |  | COC(=O)C(Oc1cccc2sc(C(=N)N)cc12)c1ccccc1 (stereo not drawn)
1300 | 340 | 220 |  |  | CC(=O)NCC(Oc1cccc2sc(C(=N)N)cc12)c1ccccc1 (stereo not drawn)
3970 | 270 | 650 |  |  | N=C(N)c1cc2c(O[C@@H](c3ccccc3)c3nc(-c4ccccc4)no3)cccc2s1
290 | 130 | 170 |  |  | COc1cccc(NC(=O)C(Oc2cccc3sc(C(=N)N)cc23)c2ccccc2)c1 (stereo not drawn)
700 | 97 | 210 |  |  | CNC(=O)OCC(Oc1cccc2sc(C(=N)N)cc12)c1ccccc1 (stereo not drawn)
3770 | 35 | 1630 | 108 | 47 | COc1ccc(NC(=O)OC[C@@H](Oc2cccc3sc(C(=N)N)cc23)c2ccccc2)cc1
1300 | 25 | 935 | 52 | 37 | N=C(N)c1cc2c(OC(COC(=O)Nc3cccc(F)c3)c3ccccc3)cccc2s1 (stereo not drawn)
1300 | 11 | 59 | 118 | 5 | COC(=O)Cn1nc(C)c(NC(=O)OCC(Oc2cccc3sc(C(=N)N)cc23)c2ccccc2)c1C (stereo not drawn)
1560 | 10 | 201 | 156 | 20 | CN1CCN(Cc2ccc(NC(=O)OCC(Oc3cccc4sc(C(=N)N)cc34)c3ccccc3)cc2)CC1 (stereo not drawn)
1360 | 8.1 | 940 | 169 | 117 | CN(C)Cc1ccccc1NC(=O)OCC(Oc1cc(F)cc2sc(C(=N)N)cc12)c1ccccc1 (stereo not drawn)
550 | 5 | 331 | 110 | 62 | N=C(N)c1cc2c(OC(COC(=O)Nc3ccccc3F)c3ccccc3)cccc2s1 (stereo not drawn)
2110 | 4.4 | 828 | 486 | 190 | N=C(N)c1cc2c(OC(COC(=O)Nc3ccccc3CN)c3ccccc3)cc(F)cc2s1 (stereo not drawn)
872 | 4 | 201 | 218 | 50 | CN(C)CCOc1ccc(NC(=O)OCC(Oc2cccc3sc(C(=N)N)cc23)c2ccccc2)cc1 (stereo not drawn)
600 | 3 | 89 | 200 | 30 | COc1ccc(NC(=O)OC[C@H](Oc2cccc3sc(C(=N)N)cc23)c2ccccc2)cc1
583 | 2 | 733 | 292 | 367 | CC(C)CNCc1ccccc1NC(=O)OCC(Oc1cccc2sc(C(=N)N)cc12)c1ccccc1 (stereo not drawn)
